In ChEMBL document CHEMBL3244277, “Study of trans-cyclopropylbis (diketopiperazine) and chelating agents related to ICRF 159. Cytotoxicity, mutagenicity, and effects on scheduled and unscheduled DNA synthesis” (J Med Chem, 1977):

Columns and labels:
V79-4 [1] = experiment: Mutagenicity in chinese hamster V79-4 cells assessed as mutation frequency measured per 5 x 10^5 cells per plate at 10^-4 M after 24 hrs relative to control; assay type: toxicity, cell-based, Cricetulus griseus; conditions: v79-4, 24 h, 100 µM
How it was run: (§1)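 V-79A cells plated at 5×10⁵ or 1×10⁵ per dish in MEM + 5% FCS and allowed 2 h to attach. Exposed 24 h at 37 °C to 10⁻³–10⁻⁵ M drug or none, washed in PBS, then grown 12 days in MEM + 10% FCS with 10⁻³ M ouabain. Resistant colonies were counted after hematoxylin/eosin staining, averaging 20 plates, and expressed per 5×10⁵ cells.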

[2] = Cytotoxicity against chinese hamster V79-4 cells assessed as survival using 1 x 10^5 cells per plate at 10^-3 M after 24 hrs; assay type: cell-based, Cricetulus griseus; conditions: read-out: Survival
How it was run: (§2)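 Chinese hamster V-79A cells were seeded in 100-mm dishes, allowed to attach for 2 h, then exposed for 24 h to drug diluted from PBS stocks into Eagle's MEM with 15% fetal calf serum. Cells were rinsed twice in Hank's salt solution and grown drug-free for 7 days at 37 °C in 5% CO2. Colonies were stained with hematoxylin/eosin and counted; each value is the mean of eight plates.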

[3] = Cytotoxicity against chinese hamster V79-4 cells assessed as survival using 1 x 10^5 cells per plate at 10^-4 M after 24 hrs; assay type: cell-based, Cricetulus griseus; conditions: read-out: Survival; how it was run: as §2
V79-4 [4] = experiment: Induction of unscheduled DNA synthesis in chinese hamster V79-4 cells assessed as DNA synthesis at 10^-4 to 10^-5 M measured at 0 to 5 hrs by [3H]thymidine uptake /autoradiography in presence of 2 x 10^-3 M hydroxyurea; conditions: Cricetulus griseus
V79-4 [5] = experiment: Induction of unscheduled DNA synthesis in chinese hamster V79-4 cells assessed as DNA synthesis at 10^-3 M measured at 8 hrs by [3H]thymidine uptake /autoradiography in presence of 2 x 10^-3 M hydroxyurea; conditions: Cricetulus griseus, v79-4, 8 h, 1000 µM
V79-4 [6] = experiment: Mutagenicity in chinese hamster V79-4 cells assessed as mutation frequency measured per 1 x 10^5 cells per plate at 10^-4 M after 24 hrs relative to control; assay type: toxicity, cell-based, Cricetulus griseus; conditions: v79-4, 24 h, 100 µM
[7] = Cytotoxicity against chinese hamster V79-4 cells assessed as survival using 5 x 10^5 cells per plate at 10^-3 M after 24 hrs; assay type: cell-based, Cricetulus griseus; conditions: read-out: Survival; how it was run: as §2
V79-4 [8] = experiment: Inhibition of scheduled DNA synthesis in chinese hamster V79-4 cells assessed as DNA synthesis at 10^-4 M measured at 10 hrs by [3H]thymidine uptake /autoradiography (reference value: 83.3 %); assay type: functional, Cricetulus griseus; set-up: scale not given: the % may be the effect or the level left
[9] = Cytotoxicity against chinese hamster V79-4 cells assessed as survival using 5 x 10^5 cells per plate at 10^-4 M after 24 hrs; assay type: cell-based, Cricetulus griseus; conditions: read-out: Survival; how it was run: as §2
[10] = Cytotoxicity against chinese hamster V79-4 cells assessed as survival using 5 x 10^5 cells per plate at […] after 24 hrs; assay type: cell-based, Cricetulus griseus; conditions: read-out: Survival
V79-4 [11] = experiment: Inhibition of scheduled DNA synthesis in chinese hamster V79-4 cells assessed as DNA synthesis at 10^-3 M measured at 10 hrs by [3H]thymidine uptake /autoradiography (reference value: 83.3 %); assay type: functional, Cricetulus griseus; set-up: scale not given: the % may be the effect or the level left
V79-4 [12] = experiment: Mutagenicity in chinese hamster V79-4 cells assessed as mutation frequency measured per 5 x 10^5 cells per plate at 10^-5 M after 24 hrs relative to control; assay type: toxicity, cell-based, Cricetulus griseus; conditions: v79-4, 24 h, 10 µM; how it was run: as §1
V79-4 [13] = experiment: Inhibition of scheduled DNA synthesis in chinese hamster V79-4 cells assessed as DNA synthesis at 10^-5 M measured at 10 hrs by [3H]thymidine uptake /autoradiography (reference value: 83.3 %); assay type: functional, Cricetulus griseus; set-up: scale not given: the % may be the effect or the level left
[14] = Cytotoxicity against chinese hamster V79-4 cells assessed as survival using 1 x 10^5 cells per plate at […] after 24 hrs; assay type: cell-based, Cricetulus griseus; conditions: read-out: Survival
V79-4 [15] = experiment: Induction of unscheduled DNA synthesis in chinese hamster V79-4 cells assessed as DNA synthesis at 10^-3 to 10^-5 M measured at 0 to 8 hrs by [3H]thymidine uptake /autoradiography in presence of 2 x 10^-3 M hydroxyurea; conditions: Cricetulus griseus
V79-4 [16] = experiment: Inhibition of scheduled DNA synthesis in chinese hamster V79-4 cells assessed as DNA synthesis at 10^-3 M measured at 10 hrs by [3H]thymidine uptake /autoradiography (reference value: 85.2 %); assay type: functional, Cricetulus griseus; set-up: scale not given: the % may be the effect or the level left
V79-4 [17] = experiment: Inhibition of scheduled DNA synthesis in chinese hamster V79-4 cells assessed as DNA synthesis at 10^-4 M measured at 10 hrs by [3H]thymidine uptake /autoradiography (reference value: 85.2 %); assay type: functional, Cricetulus griseus; set-up: scale not given: the % may be the effect or the level left
V79-4 [18] = experiment: Inhibition of scheduled DNA synthesis in chinese hamster V79-4 cells assessed as DNA synthesis at 10^-5 M measured at 10 hrs by [3H]thymidine uptake /autoradiography (reference value: 85.2 %); assay type: functional, Cricetulus griseus; set-up: scale not given: the % may be the effect or the level left
V79-4 [19] = experiment: Induction of unscheduled DNA synthesis in chinese hamster V79-4 cells assessed as DNA synthesis at 10^-3 to 10^-5 M measured at 8 hrs by [3H]thymidine uptake /autoradiography in presence of 2 x 10^-3 M hydroxyurea; conditions: Cricetulus griseus, v79-4, 8 h
V79-4 [20] = experiment: Inhibition of scheduled DNA synthesis in chinese hamster V79-4 cells assessed as DNA synthesis at 10^-3 M measured at 10 hrs by [3H]thymidine uptake /autoradiography (reference value: 81.7 %); assay type: functional, Cricetulus griseus; set-up: scale not given: the % may be the effect or the level left
V79-4 [21] = experiment: Inhibition of scheduled DNA synthesis in chinese hamster V79-4 cells assessed as DNA synthesis at 10^-4 M measured at 10 hrs by [3H]thymidine uptake /autoradiography (reference value: 81.7 %); assay type: functional, Cricetulus griseus; set-up: scale not given: the % may be the effect or the level left
V79-4 [22] = experiment: Inhibition of scheduled DNA synthesis in chinese hamster V79-4 cells assessed as DNA synthesis at 10^-5 M measured at 10 hrs by [3H]thymidine uptake /autoradiography (reference value: 81.7 %); assay type: functional, Cricetulus griseus; set-up: scale not given: the % may be the effect or the level left

Row | Compound | viability at 24 h, 1000 µM [2] | viability at 24 h, 100 µM [3] | Activity (V79-4 [4]) | Activity (V79-4 [5]) | viability at 24 h, 1000 µM [7] | viability at 24 h, 100 µM [9] | viability at 24 h, 10 µM [10] | viability at 24 h, 10 µM [14] | other results
1 | O=C1CN([C@H]2C[C@@H]2N2CC(=O)NC(=O)C2)CC(=O)N1 (relative stereo) | 30% | 50% | Non-toxic | Toxic | 30% | 50% | 70% | 70% | Activity (V79-4 [1]): Non-toxic; Activity (V79-4 [6]): Non-toxic; Activity (V79-4 [8]): 78.3%; Activity (V79-4 [11]): 76.3%; Activity (V79-4 [12]): Non-toxic; Activity (V79-4 [13]): 82.2%
2 | COC(=O)CN(CC(=O)OC)[C@@H]1C[C@H]1N(CC(=O)OC)CC(=O)OC (relative stereo) | 0.02% | 2% |  |  | 0.02% | 2% | 90% | 90% | 
3 | O=C(O)CN(CC(=O)O)[C@@H]1C[C@H]1N(CC(=O)O)CC(=O)O (relative stereo) |  |  |  |  | 0.04% | 0.6% | 10% | 10% | Activity (V79-4 [15]): Toxic; Activity (V79-4 [16]): 7.3%; Activity (V79-4 [17]): 75.5%; Activity (V79-4 [18]): 83.8%
4 | CC(CN(CC(=O)O)CC(=O)O)N(CC(=O)O)CC(=O)O (centres undefined) |  | 85% | Non-toxic | Toxic | 1% | 85% | 94% | 94% | Activity (V79-4 [19]): Toxic; Activity (V79-4 [20]): 61.1%; Activity (V79-4 [21]): 64.7%; Activity (V79-4 [22]): 69.2%
